Read-outs that look alike come from different tables or passages of the source. Values belong to the molecule of their own block, whether it stands above or below them.
Key:
A. baumannii AB19606 = test: Broth microdilution standalone MIC; assay type: cell-based; conditions: Acinetobacter baumannii, AB19606, read-out: standalone MIC against AB19606
A. baumannii AB5075 [1] = test: Broth microdilution standalone MIC; assay type: cell-based; conditions: Acinetobacter baumannii, AB5075, read-out: standalone MIC against AB5075
HepG2 cells = test: XTT cell viability assay with HepG2 cells; assay type: cell-based, human; conditions: for IC50: Homo sapiens; for TI: HepG2 IC50 / adjuvant concentration that reduces CLR MIC to breakpoint
How it was run: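 Cytotoxicity is tested on HepG2 human hepatoma cells, using lead cyclized-linker 2-AI-benzimidazole conjugates and their parent amide analogues. IC50 is taken from dose-response curves. […] TI is not calculated for compounds without adjuvant activity.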

AB4957 = test: CLR potentiation, clinical isolate; assay type: cell-based, Acinetobacter baumannii; conditions: adjuvant at 10 μM
AB4026 = test: CLR potentiation, clinical isolate; assay type: cell-based, Acinetobacter baumannii; conditions: adjuvant at 10 μM
AB5711 = test: CLR potentiation, clinical isolate; assay type: cell-based, Acinetobacter baumannii; conditions: adjuvant at 10 μM
AB4490 = test: CLR potentiation, clinical isolate; assay type: cell-based, Acinetobacter baumannii; conditions: adjuvant at 10 μM
AB5674 = test: CLR potentiation, clinical isolate; assay type: cell-based, Acinetobacter baumannii; conditions: adjuvant at 10 μM
AB4991 = test: CLR potentiation, clinical isolate; assay type: cell-based, Acinetobacter baumannii; conditions: adjuvant at 10 μM
AB4556 = test: CLR potentiation, clinical isolate; assay type: cell-based, Acinetobacter baumannii; conditions: adjuvant at 10 μM
AB5256 = test: CLR potentiation, clinical isolate; assay type: cell-based, Acinetobacter baumannii; conditions: adjuvant at 10 μM
AB4269 = test: CLR potentiation, clinical isolate; assay type: cell-based, Acinetobacter baumannii; conditions: adjuvant at 10 μM
AB4448 = test: CLR potentiation, clinical isolate; assay type: cell-based, Acinetobacter baumannii; conditions: adjuvant at 10 μM
AB4052 = test: CLR potentiation, clinical isolate; assay type: cell-based, Acinetobacter baumannii; conditions: adjuvant at 10 μM
AB5197 = test: CLR potentiation, clinical isolate; assay type: cell-based, Acinetobacter baumannii; conditions: adjuvant at 10 μM
AB4878 = test: CLR potentiation, clinical isolate; assay type: cell-based, Acinetobacter baumannii; conditions: adjuvant at 10 μM
AB3785 = test: CLR potentiation, clinical isolate; assay type: cell-based, Acinetobacter baumannii; conditions: adjuvant at 10 μM
AB2828 = test: CLR potentiation, clinical isolate; assay type: cell-based, Acinetobacter baumannii; conditions: adjuvant at 10 μM
AB4025 = test: CLR potentiation, clinical isolate; assay type: cell-based, Acinetobacter baumannii; conditions: adjuvant at 10 μM
AB8967 = test: CLR potentiation, clinical isolate; assay type: cell-based, Acinetobacter baumannii; conditions: adjuvant at 10 μM
AB4857 = test: CLR potentiation, clinical isolate; assay type: cell-based, Acinetobacter baumannii; conditions: adjuvant at 10 μM
AB5001 = test: CLR potentiation, clinical isolate; assay type: cell-based, Acinetobacter baumannii; conditions: adjuvant at 10 μM
AB4498 = test: CLR potentiation, clinical isolate; assay type: cell-based, Acinetobacter baumannii; conditions: adjuvant at 10 μM
AB3560 = test: CLR potentiation, clinical isolate; assay type: cell-based, Acinetobacter baumannii; conditions: adjuvant at 10 μM
AB3806 = test: CLR potentiation, clinical isolate; assay type: cell-based, Acinetobacter baumannii; conditions: adjuvant at 10 μM
AB4027 = test: CLR potentiation, clinical isolate; assay type: cell-based, Acinetobacter baumannii; conditions: adjuvant at 10 μM
AB3927 = test: CLR potentiation, clinical isolate; assay type: cell-based, Acinetobacter baumannii; conditions: adjuvant at 10 μM
AB4795 = test: CLR potentiation, clinical isolate; assay type: cell-based, Acinetobacter baumannii; conditions: adjuvant at 10 μM
A. baumannii AB5075 [2] = test: Checkerboard assay colistin and compound; assay type: cell-based, Acinetobacter baumannii; conditions: COL alone
[3] = HepG2, 24 h, read-out: HepG2 IC50

Molecule: Nc1nc(-c2ccc3nc(-c4cc(Cl)cc(Cl)c4)[nH]c3c2)c[nH]1 [Compound 2]
MIC (A. baumannii AB19606): > 200 µM | MIC (A. baumannii AB5075 [1]): > 200 µM | IC50 (HepG2 cells; HepG2, read-out: IC50 against HepG2 cells): 69.8 µM

Molecule: Nc1nc(-c2ccc3nc(-c4cccc(Cl)c4Cl)[nH]c3c2)c[nH]1 [Compound 10]
MIC (A. baumannii AB19606): ≥ 200 µM | MIC (A. baumannii AB5075 [1]): ≥ 200 µM

Molecule: Nc1nc(-c2ccc3nc(-c4ccccc4Cl)[nH]c3c2)c[nH]1 [Compound 9]
MIC (A. baumannii AB19606): ≥ 200 µM | MIC (A. baumannii AB5075 [1]): ≥ 200 µM

Molecule: Nc1nc(-c2ccc3nc(-c4cc(Cl)c(Cl)c(Cl)c4)[nH]c3c2)c[nH]1 [Compound 6]
MIC (A. baumannii AB19606): ≥ 200 µM | MIC (A. baumannii AB5075 [1]): ≥ 200 µM

Molecule: Cl.Nc1nc(-c2ccc3nc(-c4ccc(Cl)c(Cl)c4)[nH]c3c2)c[nH]1 [Compound 5]
CLR MIC fold reduction (AB4957): 4 fold | CLR MIC fold reduction (AB4026): 32 fold | CLR MIC fold reduction (AB5711): 16 fold | CLR MIC fold reduction (AB4490): 4 fold | CLR MIC fold reduction (AB5674): 64 fold | CLR MIC fold reduction (AB4991): 8 fold | MIC (A. baumannii AB19606): ≥ 200 µM | CLR MIC fold reduction (AB4556): 4 [4] fold | CLR MIC fold reduction (AB5256): 512 fold | CLR MIC fold reduction (AB4269): 32 fold | CLR MIC fold reduction (AB4448): 16 fold | CLR MIC fold reduction (AB4052): 16 fold | CLR MIC fold reduction (AB5197): 8 [8] fold | CLR MIC fold reduction (AB4878): 16 fold | CLR MIC fold reduction (AB3785): 64 fold | CLR MIC fold reduction (AB2828): 8 fold | CLR MIC fold reduction (AB4025): 16 fold | CLR MIC fold reduction (AB8967): 32 fold | MIC (A. baumannii AB5075 [1]): ≥ 200 µM | CLR MIC fold reduction (AB4857): 4 fold | CLR MIC fold reduction (AB5001): 16 fold | CLR MIC fold reduction (AB4498): 8 [8] fold | CLR MIC fold reduction (AB3560): 4 fold | TI (HepG2 cells): 9.7–9.9 | IC50 (HepG2 cells; [3]): 73.5 ± 1.1 µM | CLR MIC fold reduction (AB3806): 4 [4] fold | CLR MIC fold reduction (AB4027): 16 fold | CLR MIC fold reduction (AB3927): 16 fold | CLR MIC fold reduction (AB4795): 8 fold

Molecule: Nc1nc(-c2ccc3nc(-c4ccc(Cl)cc4)[nH]c3c2)c[nH]1 [Compound 7]
MIC (A. baumannii AB19606): ≥ 200 µM | MIC (A. baumannii AB5075 [1]): ≥ 200 µM

Molecule: Nc1nc(-c2ccc3nc(-c4cccc(Cl)c4)[nH]c3c2)c[nH]1 [Compound 8]
MIC (A. baumannii AB19606): ≥ 200 µM | MIC (A. baumannii AB5075 [1]): ≥ 200 µM

Now from value to molecule, other results behind:

MIC (A. baumannii AB19606): ≥ 200 µM | MIC (A. baumannii AB5075 [1]): ≥ 200 µM
Molecule: Nc1nc(-c2ccc3nc(-c4ccc(Cl)cc4Cl)[nH]c3c2)c[nH]1 [Compound 11]

MIC (A. baumannii AB19606): ≥ 200 µM | MIC (A. baumannii AB5075 [1]): ≥ 200 µM
Molecule: Cc1ccc(-c2nc3ccc(-c4c[nH]c(N)n4)cc3[nH]2)cc1C [Compound 17]

MIC (A. baumannii AB19606): ≥ 200 µM | MIC (A. baumannii AB5075 [1]): ≥ 200 µM
Molecule: Nc1nc(-c2ccc3nc(-c4cc(Cl)ccc4Cl)[nH]c3c2)c[nH]1 [Compound 12]

CLR MIC fold reduction (AB4957): 2 fold | CLR MIC fold reduction (AB4026): 32 fold | CLR MIC fold reduction (AB5711): 64 fold | CLR MIC fold reduction (AB4490): 64 fold | CLR MIC fold reduction (AB5674): 128 fold | CLR MIC fold reduction (AB4991): 32 fold | MIC (A. baumannii AB19606): 50 µM | CLR MIC fold reduction (AB4556): 8 fold | CLR MIC fold reduction (AB5256): 128 fold | CLR MIC fold reduction (AB4269): 2 fold | CLR MIC fold reduction (AB4448): 32 fold | CLR MIC fold reduction (AB4052): 4 fold | CLR MIC fold reduction (AB5197): 32 fold | CLR MIC fold reduction (AB4878): 32 fold | CLR MIC fold reduction (AB3785): 32 fold | CLR MIC fold reduction (AB2828): 16 fold | CLR MIC fold reduction (AB4025): 16 fold | CLR MIC fold reduction (AB8967): 64 fold | MIC (A. baumannii AB5075 [1]): 50 µM | CLR MIC fold reduction (AB4857): 16 fold | CLR MIC fold reduction (AB5001): 32 fold | CLR MIC fold reduction (AB4498): 8 [8] fold | CLR MIC fold reduction (AB3560): 16 fold | IC50 (HepG2 cells; [3]): 141.6 ± 1.1 µM | CLR MIC fold reduction (AB3806): 32 fold | CLR MIC fold reduction (AB4027): 32 fold | CLR MIC fold reduction (AB3927): 128 fold | CLR MIC fold reduction (AB4795): 16 fold
Molecule: Cl.Nc1nc(-c2ccc3nc(-c4ccc(Cl)c(C(F)(F)F)c4)[nH]c3c2)c[nH]1 [Compound 25]
TI (HepG2 cells): 18.7–19.0

COL MIC against AB5075 (A. baumannii AB5075 [2]): 1 µg/mL
Molecule: colistin

MIC (A. baumannii AB19606): ≥ 200 µM | MIC (A. baumannii AB5075 [1]): ≥ 200 µM
Molecule: Cc1cc(C)cc(-c2nc3ccc(-c4c[nH]c(N)n4)cc3[nH]2)c1 [Compound 16]

MIC (A. baumannii AB19606): ≥ 200 µM | MIC (A. baumannii AB5075 [1]): ≥ 200 µM
Molecule: COc1cc(OC)cc(-c2nc3ccc(-c4c[nH]c(N)n4)cc3[nH]2)c1 [Compound 15]

Source: publication PMC12366125 (ACS Medicinal Chemistry Letters, 2025)
